A selection: hits, their analogues and other compounds. The true share with any hit is near 9.4%.
Mdm2 MdmX PPI – inhibitors of human Mdm2/MdmX interaction; inhibition, % at 8 µM; O15151+Q00987; SaOS-2 split-luciferase Mdm2/MdmX complementation, luminescence; 330,000 compounds, 3% hits;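 active means inhibition of at least 50% at 8 µM in the primary screen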
Target sequence (O15151 whole entry, looked up): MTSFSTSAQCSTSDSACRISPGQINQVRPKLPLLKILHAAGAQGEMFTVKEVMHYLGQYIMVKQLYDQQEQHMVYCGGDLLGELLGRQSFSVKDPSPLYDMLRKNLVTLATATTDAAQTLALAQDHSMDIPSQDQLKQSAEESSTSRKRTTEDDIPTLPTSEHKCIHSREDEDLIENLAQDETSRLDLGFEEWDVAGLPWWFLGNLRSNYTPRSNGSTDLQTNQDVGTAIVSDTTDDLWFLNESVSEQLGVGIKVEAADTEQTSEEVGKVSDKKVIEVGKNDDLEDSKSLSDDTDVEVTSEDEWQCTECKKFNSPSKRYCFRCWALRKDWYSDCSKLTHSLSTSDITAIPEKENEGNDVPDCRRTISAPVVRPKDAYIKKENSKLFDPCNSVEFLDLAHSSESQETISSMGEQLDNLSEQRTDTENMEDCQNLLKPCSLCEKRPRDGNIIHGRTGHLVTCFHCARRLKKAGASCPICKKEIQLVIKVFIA
Target sequence (Q00987 whole entry, looked up): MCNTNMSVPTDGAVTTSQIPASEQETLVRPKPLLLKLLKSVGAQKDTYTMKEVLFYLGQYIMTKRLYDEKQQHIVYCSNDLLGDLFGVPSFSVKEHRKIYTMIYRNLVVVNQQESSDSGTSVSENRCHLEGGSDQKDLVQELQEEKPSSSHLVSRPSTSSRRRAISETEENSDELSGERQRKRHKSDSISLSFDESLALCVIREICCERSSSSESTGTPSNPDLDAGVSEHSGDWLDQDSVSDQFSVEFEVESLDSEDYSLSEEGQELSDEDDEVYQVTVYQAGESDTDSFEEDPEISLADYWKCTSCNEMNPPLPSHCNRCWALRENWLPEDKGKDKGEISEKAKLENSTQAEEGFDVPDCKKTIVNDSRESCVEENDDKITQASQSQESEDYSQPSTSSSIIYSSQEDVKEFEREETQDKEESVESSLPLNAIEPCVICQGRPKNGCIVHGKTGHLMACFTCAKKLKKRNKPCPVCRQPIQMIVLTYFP
CSC inhib – cancer stem cell inhibition. cancer stem cell-like cells viability, luminescence. inhibition, % at 7.5 µM. 300,000 compounds, 1.1% hits; in the data active means inhibition above about 75%; inconclusive means no clear call, values can overlap the other calls; tested in HMLE shEcad cells
SKKanGAS inh – blocks kanamycin growth of S. pyogenes SKKanGAS strain. AID 1662. BacTiter-Glo, 6 h. 300,000 compounds, 1.3% hits. inhibition, % at 7.5 µM;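 active means mean replicate score, as percent of positive control median, at least 50; inconclusive means mean below 50 but one replicate at or above 50; inactive means mean and every replicate below 50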;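 further: strain carries kanamycin resistance gene driven by streptokinase promoter and grows in 40 µg/ml kanamycin; loss of luminescence reflects streptokinase promoter inhibition or plain growth inhibition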
Lmaj promast – inhibitors of Leishmania major promastigote growth. inhibition, % at 10 µM. 200,000 compounds, 9% hits. AID 1063. Leishmania major promastigotes, resazurin fluorescence viability; in the data active means inhibition above about 50%;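 further: promastigotes grown with compound for 44 hours at 28 °C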
Beta apoptosis – blocks beta cell apoptosis; INS-1E cytokine-induced death, ATP luminescence, 48 h; percent of positive-control rescue, neutral wells zero; protection from apoptosis, % (concentration not given with the values); 300,000 compounds, 0.8% hits; AID 435005;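 active means Every replicate reaches about 75%, or at least half do and their mean reaches it too, limit read from the data; inconclusive means At least half of replicates reach the limit but their mean does not; inactive means Under half of replicates reach the limit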;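 further: higher means more ATP so stronger rescue from cytokine killing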
T cruzi repl – blocks replication of Trypanosoma cruzi; T. cruzi beta-gal in NIH3T3, luminescence, 90 h; inhibition, % (no concentration beside the values); 300,000 compounds, 1.4% hits; AID 1885;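 active means mean inhibition across valid replicates above about 55%, limit read from the data; inconclusive means mean below that limit but half or more replicates reach it; inactive means mean below it, under half of replicates reach it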;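 further: signal also drops with host cell toxicity which is not excluded here; higher percent means less beta-gal luminescence so fewer parasites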
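Read-out: Parasite load inhibition, % | Test system: Mouse NIH/3T3 fibroblasts infected with β-gal-expressing T. cruzi Tulahuen C4 | Amount: 5,000 cells/well | Medium: DMEM, 2% fetal bovine serum | Signal: GalScreen β-gal luminescence, detergent lysis, 60 min | Timing: 3 h attach, ≥90 h co-culture | Also added: Tulahuen C4 trypomastigotes, 5000/well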
Mdm2 MdmX conf – human Mdm2/MdmX binding inhibition, confirmed; shares compounds with Mdm2 MdmX PPI; luminescent assay; inhibition, % at 8 µM; 10,000 compounds, 55% hits; AID 489028; in the data active means inhibition above about 40%
FLuc counter – counter-screen for Mdm2/MdmX inhibitors: full-length luciferase | SaOS-2 full-length luciferase counterscreen, luminescence | shares compounds with Mdm2 MdmX PPI | inhibition, % at 8 µM | 6,200 compounds, 77% hits;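 active means mean inhibition at 8 µM reaching about 37%, which flags the compound as non-specific, limit read from the data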;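 further: p53-null SaOS-2 cells with luciferase driven by a doxycycline-inducible promoter; compound on cells about two nights before reading with doxycycline added after day one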
Of the large screens only hits and unclear results are named; the others gave an inactive call (follow-up assays come after a bar, where shown).

Cc1ccc(-c2[nH]c3ccccc3c2C(C[N+](=O)[O-])c2ccco2)cc1 (centres undefined)	Mdm2 MdmX PPI 63 (no result: CSC inhib) | Mdm2 MdmX conf inactive
O=C(Nc1nc(-c2ccccn2)cs1)c1ccc([N+](=O)[O-])o1	Mdm2 MdmX PPI 77, Beta apoptosis 90 (no result: Lmaj promast) | Mdm2 MdmX conf 68 | FLuc counter 37
C=CCOn1c(=O)c(-c2ccc(F)cc2)[n+]([O-])c2ccccc21	none (no result: CSC inhib, Lmaj promast, Beta apoptosis)
CC(=O)NNc1nc(-c2ccc(NC(C)=O)cc2)cs1	none
C/C(=N\NC(=O)c1ccc(F)cc1)c1cccc(NC(=O)c2cccc(F)c2)c1	none (no result: CSC inhib, Lmaj promast)
O=C(N/N=C/c1c[nH]c2ccccc12)c1cc(-c2cccc3ccccc23)n[nH]1	Mdm2 MdmX PPI 58 | Mdm2 MdmX conf inactive
CCn1nc(C(=O)Nc2nc(-c3ccccn3)cs2)c2ccccc2c1=O	none (no result: CSC inhib, SKKanGAS inh, Lmaj promast, T cruzi repl)
CCc1cc(C(=O)Nc2nc(-c3ccccn3)cs2)sc1C	Mdm2 MdmX PPI 52 (no result: SKKanGAS inh, Lmaj promast, T cruzi repl) | Mdm2 MdmX conf 56 | FLuc counter 51
CCCCSc1nnc2n(CCc3ccccc3)c(=O)c3c4c(sc3n12)COC(C)(C)C4	Mdm2 MdmX PPI 55 | Mdm2 MdmX conf inactive
O=C(CC1C[C@H](C(=O)N2CCOCC2)[C@@]2(CCC3CCCC3)c3[nH]c4ccccc4c3CCN2C1=O)NCC12CC3CC(CC(C3)C1)C2 (some centres undefined)	Mdm2 MdmX PPI 84 (no result: CSC inhib, SKKanGAS inh, Lmaj promast, T cruzi repl) | Mdm2 MdmX conf 68 | FLuc counter 38
O=C(NCC1CCN(Cc2cccc(Cl)c2)CC1)Nc1ccccc1Cl	none (no result: Lmaj promast)
COc1ccc(S(N)(=O)=O)cc1C(=O)OCCCC(=O)c1ccccc1	none (no result: SKKanGAS inh, Lmaj promast, T cruzi repl)
CCOc1ccc(C(C)=O)cc1COC(=O)CNC(=O)C12CC3CC(CC(C3)C1)C2	Mdm2 MdmX PPI 56.8 (no result: SKKanGAS inh, Lmaj promast, T cruzi repl) | Mdm2 MdmX conf inactive
CCOc1ccc(N2CC(C(=O)N3CCCCCC3)CC2=O)cc1 (centres undefined)	none (no result: Lmaj promast)
O=C(NCC(=O)N1CCC2(CC1)NCCc1[nH]cnc12)c1cccc(Cl)c1	none (no result: Lmaj promast)
Cc1ccc(NC(=S)Nc2ccc(OC(F)F)c(Cl)c2)cc1F	SKKanGAS inh inconclusive
CC(OC(=O)c1cccc(O)c1)C(=O)N(C)Cc1ccccc1 (centres undefined)	none (no result: CSC inhib, Lmaj promast)
CC(=O)c1ccc(-c2ccc(C(=O)Nc3nc(-c4ccccn4)cs3)o2)cc1	Mdm2 MdmX PPI 91 (no result: SKKanGAS inh, Lmaj promast, T cruzi repl) | Mdm2 MdmX conf 86 | FLuc counter 40
CC(C)Oc1ccccc1C1CC(=O)Nc2cc3c(cc21)OCCO3 (centres undefined)	none
CCc1ccc(-c2nc(CN3CCC(C(=O)NCc4ccccc4OC)CC3)c(C)o2)cc1	Mdm2 MdmX PPI 57.0 | Mdm2 MdmX conf inactive
COCCN1CCN(c2cc(-c3ccccc3)nc3cc(-c4cccc(F)c4)nn23)CC1	Mdm2 MdmX PPI 51, Lmaj promast 87 | Mdm2 MdmX conf inactive
O=C(CCl)N1c2ccccc2CCc2ccccc21	Mdm2 MdmX PPI 100.3, T cruzi repl 71.3 (no result: Lmaj promast) | Mdm2 MdmX conf 49.5 | FLuc counter inactive
Cc1cccc(N2C(=O)CC(SC(=Nc3ccccc3)Nc3ccccc3)C2=O)c1 (centres undefined)	none
O=C(CCCl)Nc1nc2c(s1)CCc1ccccc1-2	Mdm2 MdmX PPI 68 (no result: Lmaj promast) | Mdm2 MdmX conf 62 | FLuc counter inactive
CC(C)COc1ccc(C(=S)N2CCCC2)cc1	none (no result: Lmaj promast)
COc1cc2ccccc2cc1C(=O)Nc1sc2c(c1C(N)=O)CCN(C(C)C)C2	Mdm2 MdmX PPI 100, CSC inhib 95, Beta apoptosis 112 (no result: Lmaj promast) | Mdm2 MdmX conf 42 | FLuc counter 48
CCCCNC(=O)c1cc(-c2ccc(OC)c(OC)c2)on1	none (no result: CSC inhib)
CCN(C[C@H]1N[C@@](Cc2ccccc2)(C(=O)OC)[C@H]2C(=O)N(Cc3ccccc3)C(=O)[C@@H]12)C(=O)Nc1ccc(Cl)cc1	Mdm2 MdmX PPI 66.5 (no result: SKKanGAS inh, Lmaj promast, T cruzi repl) | Mdm2 MdmX conf 47.9 | FLuc counter 55.6
O=C(NCCCN1CCCC1=O)c1ccc(Cl)c(S(=O)(=O)N2CCCCC2)c1	none (no result: SKKanGAS inh, Lmaj promast, T cruzi repl)
CCCCCc1c(C)c(C#N)c2nc3ccccc3n2c1-n1ccnc1C	none
O=c1ccc2ccc(Oc3ccc([N+](=O)[O-])cc3[N+](=O)[O-])cc2o1	Mdm2 MdmX PPI 58 | Mdm2 MdmX conf 60 | FLuc counter 72
Cn1nnnc1SCC1=C(C(=O)O)N2C(=O)[C@@H](NC(=O)[C@H](O)c3ccccc3)[C@H]2SC1	none
O=C(CS(=O)c1ccc(C(F)(F)F)cc1[N+](=O)[O-])Oc1ccccc1 (centres undefined)	Mdm2 MdmX PPI 52, CSC inhib 77 | Mdm2 MdmX conf inactive
Cc1ccc(C)c(NS(=O)(=O)c2ccc(-c3cnc(C4CC4)o3)cc2)c1	Mdm2 MdmX PPI 71, CSC inhib 75 (no result: Lmaj promast) | Mdm2 MdmX conf 55 | FLuc counter 81
Fc1cccc(-c2cc3nc(-c4ccccc4)cc(N4CCC5(CC4)OCCO5)n3n2)c1	none
Cc1ccc(/C=C/C(=O)c2c(C)cc(C)[nH]c2=O)cc1	Mdm2 MdmX PPI 70, Lmaj promast 61 (no result: CSC inhib, Beta apoptosis) | Mdm2 MdmX conf 45 | FLuc counter 51
COC(=O)c1ccccc1S(=O)(=O)N(CCCN1CCOCC1)Cc1cccs1	none
Cc1ccc(-c2csc3ncnc(N4CCN(S(=O)(=O)c5cccs5)CC4)c23)cc1	Mdm2 MdmX PPI 50.8 (no result: CSC inhib, SKKanGAS inh, Lmaj promast, T cruzi repl) | Mdm2 MdmX conf inactive
CCCCn1c(CCC)nc([N+](=O)[O-])c1Sc1ccc(Cl)cn1	Mdm2 MdmX PPI 62.7, Lmaj promast 75.4 | Mdm2 MdmX conf inactive
Cc1cccc(NS(=O)(=O)c2ccc(-c3cnc(C4CC4)o3)cc2)c1C	Mdm2 MdmX PPI 85 (no result: CSC inhib, Lmaj promast, Beta apoptosis) | Mdm2 MdmX conf 66 | FLuc counter 76
COc1ccc(/C=N/NC(=O)c2cccc([N+](=O)[O-])c2)cc1OC(=O)c1ccccc1	none
CSCCC(=O)N1CC[C@@H](N2CCN(c3ccccc3F)CC2)[C@H](O)C1	none (no result: Lmaj promast)
COc1cccc(C(=O)Nc2ccc(N3CCN(C(=O)c4cccs4)CC3)cc2)c1	Mdm2 MdmX PPI 61 (no result: Lmaj promast) | Mdm2 MdmX conf 57 | FLuc counter 60
NS(=O)(=O)c1ccc(NC(=O)N2c3ccccc3Sc3ccccc32)cc1	none
Cc1cccc(OCCOC(=O)c2c(-c3ccccc3)noc2C)c1	Mdm2 MdmX PPI 54.7 (no result: CSC inhib, Lmaj promast) | Mdm2 MdmX conf inactive
O=C(N/N=C/c1c[nH]c2ccccc12)c1cc(-c2ccc3ccccc3c2)n[nH]1	Mdm2 MdmX PPI 54, SKKanGAS inh 95 | Mdm2 MdmX conf 52 | FLuc counter 87
Cc1ccc(S(=O)(=O)Nc2ccccc2N2CCOCC2)cc1	none (no result: Lmaj promast)
CCCCc1nc2ccccc2c(=O)n1NC(=O)c1c(O)c2c(n(CC(C)C)c1=O)CCCC2	none (no result: Mdm2 MdmX PPI, CSC inhib, Beta apoptosis)
O=C(C1CCCN(Cc2ccc(Br)cc2)C1)N1CCCCC1 (centres undefined)	none (no result: Lmaj promast)
O=C(N/N=C\c1c(O)ccc2ccccc12)c1ccc(O)cc1	Mdm2 MdmX PPI 68, SKKanGAS inh 107 (no result: Lmaj promast, Beta apoptosis) | Mdm2 MdmX conf 52 | FLuc counter inactive

Screening results as filed in PubChem BioAssay.
